Source: PubChem BioAssay (Sanford-Burnham Center for Chemical Genomics)
This is a sample that favours compounds with a hit; in the whole collection about 1.3% have one here.
G6PDH counter = inhibits Leuconostoc G6PDH, flagging false hits in G6PDH-based assays | Purified L. mesenteroides G6PDH, diaphorase/resazurin coupled fluorescence, 45 min | inhibition, % at 5 µM | 0.12% of 200,000 active; in the data active = inhibition above about 50%
PfGluPho inh = PfG6PD (Plasmodium falciparum) enzyme inhibition | PfGluPho enzyme, NADPH resazurin-diaphorase fluorescence | inhibition, % at 20 µM | 0.78% of 350,000 active | AID 504690;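 active = inhibition reaching at least a set limit at 20 µM in the primary screen, cut at about 59% in these data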;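 also: 0% = DMSO wells with substrate and 100% = DMSO wells lacking glucose-6-phosphate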
Diaphorase inh = inhibits diaphorase or chemically oxidizes, flagging diaphorase assay artifacts. diaphorase resazurin-to-resorufin fluorescence, NADH, 16 min; bacterial (C. kluyveri) enzyme, not human. inhibition, % at 20 µM. 0.69% of 190,000 active;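 active = primary screen inhibition at 20 µM above a set limit, cut at about 50% in these data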;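 also: plate controls were DMSO with full reaction for no effect and wells lacking NADH for full effect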
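Test system: bacterial diaphorase enzyme (C. kluyveri); Quantity: 0.14 U/mL diaphorase, enzyme working solution; Times: reaction incubation of 16 min at room temperature; Measured by: fluorescence of resorufin formed from resazurin, Ex 544/Em 590 nm; Benchmarks: positive control minus NADH, DMSO neutral control.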
HKDC1 inh = HKDC1 (human) hexokinase inhibition; Q2TB90; recombinant HKDC1, G6PDH/diaphorase resazurin coupled fluorescence; inhibition, % at 20 µM; 0.16% of 340,000 active;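 active = inhibition above about 35% when tested at 20 µM, limit read from the data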;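 also: plate controls were DMSO wells with enzyme for no effect and DMSO wells lacking enzyme for full effect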
Target sequence (Q2TB90 whole entry, looked up): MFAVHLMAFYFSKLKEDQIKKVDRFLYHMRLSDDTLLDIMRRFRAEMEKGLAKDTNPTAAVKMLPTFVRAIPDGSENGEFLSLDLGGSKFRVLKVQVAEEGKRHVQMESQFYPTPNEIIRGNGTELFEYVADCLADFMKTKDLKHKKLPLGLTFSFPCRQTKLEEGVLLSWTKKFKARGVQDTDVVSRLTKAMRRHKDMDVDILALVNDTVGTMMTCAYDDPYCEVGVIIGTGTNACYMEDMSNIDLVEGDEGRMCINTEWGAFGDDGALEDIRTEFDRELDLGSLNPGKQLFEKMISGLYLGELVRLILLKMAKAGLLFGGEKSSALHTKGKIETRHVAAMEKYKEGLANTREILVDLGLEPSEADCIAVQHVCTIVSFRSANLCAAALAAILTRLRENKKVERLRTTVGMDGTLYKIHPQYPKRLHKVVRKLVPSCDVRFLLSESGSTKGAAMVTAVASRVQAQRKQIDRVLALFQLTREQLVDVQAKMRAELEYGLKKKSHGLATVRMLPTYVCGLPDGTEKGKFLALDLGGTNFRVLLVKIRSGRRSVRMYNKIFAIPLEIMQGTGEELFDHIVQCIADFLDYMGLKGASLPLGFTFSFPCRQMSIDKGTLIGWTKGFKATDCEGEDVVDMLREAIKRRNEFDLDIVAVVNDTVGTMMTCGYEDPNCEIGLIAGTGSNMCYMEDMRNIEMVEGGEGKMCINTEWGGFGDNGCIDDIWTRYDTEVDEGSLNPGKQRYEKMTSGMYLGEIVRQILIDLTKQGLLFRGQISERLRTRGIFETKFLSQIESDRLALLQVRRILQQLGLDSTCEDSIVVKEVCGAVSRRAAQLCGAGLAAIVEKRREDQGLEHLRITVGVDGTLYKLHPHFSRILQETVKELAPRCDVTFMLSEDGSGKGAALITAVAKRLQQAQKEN
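Material – in-house recombinant HK5 (HKDC1) enzyme · Quantity – HKDC1 at 5 µg/mL · Buffer or medium – pH 8.0 Tris buffer with 10 mM MgCl2 · Reagent – glucose with 1 mM ATP · Dosing – single 20 µM dose · Times – reaction time 90 min, room temperature, protected from light · Technique – resorufin fluorescence at 613 nm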
PfG6PD confirm = confirmation of Plasmodium falciparum G6PD inhibitors; shares compounds with PfGluPho inh; recombinant PfGluPho, NADPH-diaphorase-resazurin fluorescence; inhibition, % at 20 µM; 34% of 2,400 active; AID 504753;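 active = inhibition of at least 50% at 20 µM in any single replicate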;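 also: 0% = DMSO with substrate and 100% = DMSO lacking glucose-6-phosphate substrate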
Diaph ctr 10uM = diaphorase inhibition or oxidation at 10 uM NADPH; 39% of 820 active; diaphorase-coupled resazurin reduction, fluorescence, NADPH 10 uM; shares compounds with PfGluPho inh; AID 504862; inhibition, % at 20 µM;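 active = average inhibition reaching 50% or more with the compound at 20 µM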;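 also: resorufin red fluorescence formed as diaphorase reduces resazurin using NADPH; 0% = DMSO with enzyme and 100% = DMSO without enzyme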
Diaph ctr 30uM = diaphorase inhibition or oxidation at 30 uM NADPH; shares compounds with PfGluPho inh; Diaphorase/resazurin coupled assay, resorufin fluorescence; inhibition, % at 20 µM; 29% of 820 active; AID 504863;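 active = inhibition averaging 50% or more, tested at 20 µM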;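 also: 0% = DMSO with enzyme and 100% = DMSO wells lacking diaphorase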
The depositor's hits bear a star; nt = not tested or not shown.

SMILES | G6PDH counter | PfGluPho inh | Diaphorase inh | HKDC1 inh | PfG6PD confirm | others
COc1ccc(C(=O)Nc2ccc3ccccc3c2)c(OC)c1 | nt | 74* | nt | 1 | 12
Cc1ccc(/C(C#N)=C\c2ccc(N3CCOCC3)o2)cc1 | -10 | 72* | 5 | -4 | -2
O=[N+]([O-])c1ccc2nc(-c3ccc(Cl)cc3)[nH]c2c1 | 2 | 107* | 0 | -1 | 46
O=C(CN1CCN(c2cccc(C(F)(F)F)c2)CC1)Nc1ccc2c(c1)OCCCO2 | nt | 3 | nt | nt | nt
O=C(Nc1ccc2c(c1)[C@H]1C[C@@H](CC(=O)N3CCOCC3)O[C@@H](CO)[C@H]1O2)C1CCOCC1 | nt | 5 | nt | nt | nt
O=C(N/N=C\c1cc([N+](=O)[O-])ccc1N1CCOCC1)c1ccccn1 | -5 | 7 | 16 | -2 | nt
Cc1cccc(Sc2ccc([N+](=O)[O-])cc2[N+](=O)[O-])n1 | -4 | 64* | 4 | -1 | 20
Cn1cc(C(CO)Cc2ccccc2)c2ccccc21 (configuration not stated) | nt | 88* | nt | -4 | 40
Cc1cc(C(=O)NNS(=O)(=O)c2cc(C(=O)O)ccc2Cl)c(C)n1-c1ccccc1 | nt | -7 | nt | 3 | nt
Cc1ccc(S(=O)(=O)N(C)/C(=N/S(=O)(=O)c2ccccc2)c2ccccc2)cc1 | -12 | 82* | 10 | -11 | 46
CCN(CC)c1ccc(N=C2C(=O)Nc3ccccc32)cc1 | nt | 68* | nt | -7 | 15
Cc1cc(-n2c(C)cc(C(=O)CSc3nnnn3-c3ccccc3)c2C)no1 | 4 | 12 | 15 | -8 | nt
Clc1ccccc1-c1nnc2sc(-c3ccc4c(c3)OCO4)nn12 | -51 | 63* | 2 | 0 | 41
COn1c(-c2ccc(Cl)cc2)nc2ccc(Cl)cc21 | -1 | 66* | 10 | 0 | 8
Cc1ccc(-n2c(N)c(C(N)=O)sc2=S)c(C)c1 | 4 | 62* | 11 | -12 | 29
CCOC(=O)C1=CN(Cc2cccc(-c3ccc(F)cc3)c2)S(=O)(=O)N(C)C1C (configuration not stated) | nt | 15 | nt | -3 | nt
COc1ccc(OC2C(=O)N(c3cc(C)ccc3C)C2c2ccc(OC)c(OC)c2)cc1 (configuration not stated) | -13 | 23 | 22 | -6 | nt
CCOc1cc(/C=N/O)ccc1OCc1ccc(C)cc1 | -3 | 66* | 21 | -6 | 42
CCCN(C)C[C@H]1Oc2cc(C#Cc3ccc(F)cc3)ccc2S(=O)(=O)N([C@H](C)CO)C[C@@H]1C | nt | 12 | nt | nt | nt
COc1ccc(Cl)cc1NC(=O)CN(C)C(C)C(=O)NCC1CCCCC1 (configuration not stated) | 2 | 14 | 19 | -4 | nt
O=c1c(O[C@@H]2O[C@H](CO)[C@@H](O)[C@H](O)[C@H]2O)c(-c2ccc(O)cc2)oc2cc(O)cc(O)c12 | nt | -6 | nt | 1 | nt
Cc1ccc(NNS(=O)(=O)c2ccc(C)cc2)cc1 | 9 | 99* | 20 | -4 | 54* | Diaph ctr 10uM=30;Diaph ctr 30uM=-6
Cc1ccc(-c2c3c(nc4sc(C(N)=O)c(N)c24)CCCC3)o1 | 10 | 15 | 31 | 3 | nt
O=C(Nc1cc(S(=O)(=O)N2CCOCC2)ccc1N1CCCC1)c1ccccc1F | nt | 0 | nt | nt | nt
Cc1ccc(CSCC(=O)N/N=C/c2sccc2C)cc1 | 2 | 78* | 15 | -2 | 52* | Diaph ctr 10uM=63*;Diaph ctr 30uM=54*
SMILES | G6PDH counter | PfGluPho inh | Diaphorase inh | HKDC1 inh | PfG6PD confirm | others
O=C(Oc1ccc(Br)cc1C(=S)N1CCOCC1)c1ccc([N+](=O)[O-])cc1[N+](=O)[O-] | nt | 60* | nt | -2 | 22
Cc1ccc(N(CC(=O)N/N=C/c2cccc(Br)c2)S(C)(=O)=O)cc1 | 13 | 115* | 11 | -8 | 86* | Diaph ctr 10uM=79*;Diaph ctr 30uM=71*
COc1cc(C(=O)O/N=C2\C=CC(=O)C=C2C)cc(OC)c1OC | -8 | 67* | 58* | -7 | 63* | Diaph ctr 10uM=27;Diaph ctr 30uM=15
Cc1ccc(S(=O)(=O)NNC(=O)c2ccc3ccccc3n2)cc1 | nt | -9 | nt | 0 | nt
O=[N+]([O-])c1ccc(S(=O)Cc2ccccc2)c([N+](=O)[O-])c1 (configuration not stated) | nt | 58 | nt | 14 | nt
O=S(=O)(Nc1cccc2ncccc12)c1cccs1 | -25 | 99* | 30 | 19 | 61* | Diaph ctr 10uM=62*;Diaph ctr 30uM=56*
Cc1ccc(/C=C2\C(=O)ON=C2c2ccccc2)o1 | 4 | 9 | 19 | -5 | nt
O=c1c2ccccc2sn1-c1cccc(Cl)c1 | nt | 128* | nt | nt | 104* | Diaph ctr 10uM=-11;Diaph ctr 30uM=3
COc1ccc(N)cc1-n1c(C)ccc1C | 44 | 78* | 43 | 14 | 13
CN(C)c1ccc(C(=S)N2CCN(c3ccc([N+](=O)[O-])cc3)CC2)cc1 | nt | 60* | nt | -7 | 31
O=C(N/N=C/c1ccccc1)c1ccc(CN2C(=O)c3cccc4cccc2c34)cc1 | -1 | -3 | 20 | -7 | nt
COc1cc(/C=N/N2C(C)CCCC2C)cc(OC)c1O (configuration not stated) | nt | 84* | nt | 5 | 18
CCOc1ccc(-c2c(=O)n(O)c3ccccc3[n+]2[O-])cc1 | nt | 61* | nt | 5 | 17
Cc1cc(Cl)ccc1OCCCC(=O)N/N=C/c1cccc([N+](=O)[O-])c1 | 9 | 112* | -4 | 8 | 94* | Diaph ctr 10uM=81*;Diaph ctr 30uM=57*
Cc1ccc(COc2ccccc2C(=S)N2CCCC2)cc1 | 7 | 25 | 6 | -8 | nt
Cc1onc(-c2ccccc2)c1C(=O)NC(=S)NNC(=O)c1ccc(O)cc1O | -6 | -42 | 26 | -40 | nt
CCc1nnc(NC(=O)CSc2ccc(-c3ccc(-n4cccn4)cc3)nn2)s1 | nt | -5 | nt | 0 | nt
COc1cc(C=C2CN(C)C(=O)C2=O)ccc1O | nt | 36 | nt | nt | nt
Cc1ccc(S(=O)(=O)OCCC2=CC(=O)CCN2Cc2ccccc2)cc1 | nt | 5 | nt | 3 | nt
Cn1c(=O)n(Cc2ccccc2Cl)c(=O)c2c1[nH]c(=S)n2C | nt | 60* | nt | -5 | 33
Cc1ccc(OCCCn2cc(C#N)c3ccccc32)cc1 | 1 | 68* | 11 | -1 | 8
CSC1=NSC2=NC(=O)/C(=C\c3coc4ccccc4c3=O)C(=N)N12 | 9 | -24 | 28 | 5 | nt
CC1=C/C(=N\OS(=O)(=O)c2ccccc2)C(C(C)C)=CC1=O | 40 | 98* | 101* | 18 | 96* | Diaph ctr 10uM=76*;Diaph ctr 30uM=63*
O=C(CC(=O)N/N=C/c1ccccc1)NCc1ccccc1 | 4 | 107* | 9 | 1 | 72* | Diaph ctr 10uM=67*;Diaph ctr 30uM=67*
CC(=O)N1C[C@H]2CON(C)[C@H]2C[C@H]1c1ccc(-c2ccc(C#N)cc2)cc1 | nt | 9 | nt | nt | nt
